From publication PMC6355468 (Journal of Pharmaceutical Analysis, 2018)
Read-outs that look alike come from different tables or passages of the source. Blank lines part the entries; values can stand above or below the compound they belong to.

Columns and labels:
[1] = Rat pharmacokinetic study of DZ2002; assay type: in vivo, Sprague-Dawley rats
Procedure, shortened: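 Sprague-Dawley rats (230–280 g), four groups of 3 male + 3 female. Single tail-vein bolus of 5 mg/kg (normal saline), or single gavage doses of 5, 10 or 25 mg/kg. Blood (~100 μL) drawn at 0, 5, 15, 30 min and 1, 2, 4, 6, 8, 11, 24 h into heparinized tubes holding 400 μL methanol with 500 nM internal standard, then centrifuged. Parent and acid metabolite measured by LC-MS/MS. Non-compartmental analysis; F from dose-normalized po/iv AUC0–∞, either parent alone or parent plus acid.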

[2] = assay type: physicochemical, rat
[3] = system: rat blood carboxylesterases; assay type: in vitro ADME; conditions: up to 30 min
Procedure, shortened: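 Fresh rat blood (200 μL) mixed first with 400 μL methanol, then test compound added. Incubated at 23 °C for 0, 2, 5, 10, 15 and 30 min in triplicate, then centrifuged. Supernatants analysed by LC-MS/MS (Synergi Fusion-RP column, water/methanol ammonium formate–formic acid gradient) for the acid metabolite.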

[4] = both, Sprague-Dawley, rat, blood, po
[5] = female, Sprague-Dawley, rat, blood, iv, 5 mg/kg
[6] = female, Sprague-Dawley, rat, blood, po, 5 mg/kg
[7] = female, Sprague-Dawley, rat, blood, po, 10 mg/kg
[8] = female, Sprague-Dawley, rat, blood, po, 25 mg/kg
[9] = male, Sprague-Dawley, rat, blood, iv, 5 mg/kg
[10] = male, Sprague-Dawley, rat, blood, po, 5 mg/kg
[11] = male, Sprague-Dawley, rat, blood, po, 10 mg/kg
[12] = male, Sprague-Dawley, rat, blood, po, 25 mg/kg
[13] = after three cycles of freeze and thaw of −70 °C↔23 °C, 80 nM
[14] = after three cycles of freeze and thaw of −70 °C↔23 °C, 8000 nM
[15] = in rat blood at 23 °C for 4 h, 80 nM
[16] = in rat blood at 23 °C for 4 h, 8000 nM
[17] = in rat blood at −70 °C for 60 days, 80 nM
[18] = in rat blood at −70 °C for 60 days, 8000 nM
[19] = in supernatant of methanol-treated rat blood at 10 °C for 24 h, 80 nM
[20] = in supernatant of methanol-treated rat blood at 10 °C for 24 h, 8000 nM
[21] = rats, intravenous DZ2002 at 5 mg/kg

half-life [1, 4]: 78 to 306 min | AUC(0-inf) [1, 5]: 4.8 ± 0.3 µM·h | AUC(0-t) [1, 5]: 4.71 ± 0.34 µM·h | MRT [1, 5]: 30.6 ± 1.8 min | concentration at 5 min [1, 5]: 15.5 µM | half-life [1, 5]: 73.2 ± 26.4 min | AUC(0-inf) [1, 6]: 4.36 ± 0.701 µM·h | AUC(0-t) [1, 6]: 4.27 ± 0.669 µM·h | Cmax [1, 6]: 6.49 ± 1.04 µM | MRT [1, 6]: 60.6 ± 5.4 min | Tmax [1, 6]: 11.4 ± 6 min | half-life [1, 6]: 124 ± 68.4 min | AUC(0-inf) [1, 7]: 7.81 ± 0.846 µM·h | AUC(0-t) [1, 7]: 7.6 ± 1.03 µM·h | Cmax [1, 7]: 7.23 ± 1.98 µM | MRT [1, 7]: 97.8 ± 44.4 min | Tmax [1, 7]: 16.8 ± 12.6 min | half-life [1, 7]: 233 ± 225 min | AUC(0-inf) [1, 8]: 18.4 µM·h | AUC(0-t) [1, 8]: 17.6 µM·h | Cmax [1, 8]: 19.8 µM | MRT [1, 8]: 177 ± 166 min | Tmax [1, 8]: 11.4 ± 6 min | half-life [1, 8]: 305 ± 218 min | AUC(0-inf) [1, 9]: 5.03 ± 0.212 µM·h | AUC(0-t) [1, 9]: 4.94 ± 0.226 µM·h | MRT [1, 9]: 33.6 ± 16.8 min | concentration at 5 min [1, 9]: 15.3 µM | half-life [1, 9]: 96.6 ± 104 min | AUC(0-inf) [1, 10]: 3.9 ± 0.501 µM·h | AUC(0-t) [1, 10]: 3.77 ± 0.608 µM·h | Cmax [1, 10]: 5.23 ± 2.59 µM | MRT [1, 10]: 74.4 ± 40.8 min | Tmax [1, 10]: 19.8 ± 8.4 min | half-life [1, 10]: 79.8 ± 38.4 min | AUC(0-inf) [1, 11]: 6.81 ± 0.223 µM·h | AUC(0-t) [1, 11]: 6.71 ± 0.267 µM·h | Cmax [1, 11]: 7.03 ± 1.05 µM | MRT [1, 11]: 78.6 ± 11.4 min | Tmax [1, 11]: 19.8 ± 8.4 min | half-life [1, 11]: 87.6 ± 13.8 min | AUC(0-inf) [1, 12]: 18.4 µM·h | AUC(0-t) [1, 12]: 18.1 µM·h | Cmax [1, 12]: 16 µM | MRT [1, 12]: 96 ± 18.6 min | Tmax [1, 12]: 25.2 ± 8.4 min | half-life [1, 12]: 167 ± 82.8 min | Stability, response (%Control) [2, 13]: (98.1) %Control | Stability, response (%Control) [2, 14]: (89.5) %Control | Stability, response (%Control) [2, 15]: (95.2) %Control | Stability, response (%Control) [2, 16]: (97.5) %Control | Stability, response (%Control) [2, 17]: (108) %Control | Stability, response (%Control) [2, 18]: (112) %Control | Stability, response (%Control) [2, 19]: (106) %Control | Stability, response (%Control) [2, 20]: (109) %Control
Compound: Nc1ncnc2c1ncn2CCC(O)C(=O)O (stereo not shown) [DZA, 4-(6-amino-9H-purin-9-yl)-2-hydroxybutyric acid]

Compound: COC(=O)[C@@H](O)CCn1cnc2c(N)ncnc21 [DZ2002, Methyl (S)-4-(6-amino-9H-purin-9-yl)-2-hydroxybutanoate]
bioavailability [1, 4]: 90 to 159% | half-life [1, 4]: 18 to 54 min | F1 (oral bioavailability, from AUC of DZ2002) ([1]; female rat, oral DZ2002 at 5 mg/kg vs iv 5 mg/kg): 145 ± 27% | F1 (oral bioavailability, from AUC of DZ2002) ([1]; female rat, oral DZ2002 at 10 mg/kg vs iv 5 mg/kg): 90 ± 27% | F1 (oral bioavailability, from AUC of DZ2002) ([1]; female rat, oral DZ2002 at 25 mg/kg vs iv 5 mg/kg): 118 ± 41% | AUC(0-inf) [1, 5]: 0.68 ± 0.396 µM·h | AUC(0-t) [1, 5]: 0.66 ± 0.376 µM·h | MRT [1, 5]: 9 ± 3.6 min | Vd [1, 5]: 4.59 ± 0.96 L/kg | clearance [1, 5]: 590 mL/min/kg | concentration at 5 min [1, 5]: 3.03 ± 1.45 µM | half-life [1, 5]: 9 ± 6.6 min | AUC(0-inf) [1, 6]: 0.985 ± 0.184 µM·h | AUC(0-t) [1, 6]: 0.963 ± 0.182 µM·h | Cmax [1, 6]: 2.72 ± 0.418 µM | MRT [1, 6]: 25.8 ± 6.6 min | Tmax [1, 6]: 4.8 min | half-life [1, 6]: 18.6 ± 7.2 min | AUC(0-inf) [1, 7]: 1.23 ± 0.348 µM·h | AUC(0-t) [1, 7]: 1.18 ± 0.366 µM·h | Cmax [1, 7]: 2.13 ± 0.742 µM | MRT [1, 7]: 44.4 ± 9.6 min | Tmax [1, 7]: 8.4 ± 6 min | half-life [1, 7]: 32.4 ± 10.8 min | AUC(0-inf) [1, 8]: 4.02 ± 1.4 µM·h | AUC(0-t) [1, 8]: 3.95 ± 1.43 µM·h | Cmax [1, 8]: 8.49 ± 2.49 µM | MRT [1, 8]: 40.2 ± 13.8 min | Tmax [1, 8]: 4.8 min | half-life [1, 8]: 42.6 ± 25.2 min | F1 (oral bioavailability, from AUC of DZ2002) ([1]; male rat, oral DZ2002 at 5 mg/kg vs iv 5 mg/kg): 157 ± 18% | F1 (oral bioavailability, from AUC of DZ2002) ([1]; male rat, oral DZ2002 at 10 mg/kg vs iv 5 mg/kg): 146 ± 20% | F1 (oral bioavailability, from AUC of DZ2002) ([1]; male rat, oral DZ2002 at 25 mg/kg vs iv 5 mg/kg): 159 ± 48% | AUC(0-inf) [1, 9]: 0.504 ± 0.146 µM·h | AUC(0-t) [1, 9]: 0.495 ± 0.142 µM·h | MRT [1, 9]: 6.6 ± 1.2 min | Vd [1, 9]: 4.5 ± 1.22 L/kg | clearance [1, 9]: 707 mL/min/kg | concentration at 5 min [1, 9]: 2.46 ± 0.597 µM | half-life [1, 9]: 4.8 ± 0.6 min | AUC(0-inf) [1, 10]: 0.79 ± 0.092 µM·h | AUC(0-t) [1, 10]: 0.729 ± 0.052 µM·h | Cmax [1, 10]: 1.38 ± 0.457 µM | MRT [1, 10]: 40.2 ± 19.2 min | Tmax [1, 10]: 11.4 ± 6 min | half-life [1, 10]: 27 ± 13.8 min | AUC(0-inf) [1, 11]: 1.47 ± 0.199 µM·h | AUC(0-t) [1, 11]: 1.41 ± 0.171 µM·h | Cmax [1, 11]: 2.36 ± 1.1 µM | MRT [1, 11]: 49.8 ± 14.4 min | Tmax [1, 11]: 8.4 ± 6 min | half-life [1, 11]: 40.8 ± 29.4 min | AUC(0-inf) [1, 12]: 4 ± 1.21 µM·h | AUC(0-t) [1, 12]: 3.85 ± 1.15 µM·h | Cmax [1, 12]: 4.02 ± 0.898 µM | MRT [1, 12]: 72 ± 22.2 min | Tmax [1, 12]: 8.4 ± 6 min | half-life [1, 12]: 55.8 ± 16.2 min | Systemic clearance (CLtot,b) exceeding rat cardiac output (17.8 L/h/kg) [1, 21]: around 2 times | Systemic clearance (CLtot,b) exceeding rat hepatic blood flow rate (3.31 L/h/kg) [1, 21]: around 13 times | Stability, response (%Control) [2, 13]: (108) %Control | Stability, response (%Control) [2, 14]: (102) %Control | Stability, response (%Control) [2, 15]: (93.6) %Control | Stability, response (%Control) [2, 16]: (102) %Control | Stability, response (%Control) [2, 17]: (94.6) %Control | Stability, response (%Control) [2, 18]: (92.4) %Control | Stability, response (%Control) [2, 19]: (108) %Control | Stability, response (%Control) [2, 20]: (108) %Control | Formation of DZA in methanol-treated rat blood spiked with DZ2002 ([3]; 400 μL methanol to 50–200 μL rat blood, 23 °C): undetected | Stability of DZ2002 in rat blood ([3]; freshly collected rat blood, 1000 nM, 23 or 37 °C): quickly transformed into its acid metabolite DZA

Stability, response (%Control) ([2]; after three cycles of freeze and thaw of −70 °C↔23 °C, 500 nM): (98.4) %Control | Stability, response (%Control) ([2]; in rat blood at 23 °C for 4 h, 500 nM): (108) %Control | Stability, response (%Control) ([2]; in rat blood at −70 °C for 60 days, 500 nM): (104) %Control | Stability, response (%Control) ([2]; in stock solutions at −70 °C for 6 months, internal standard (500 nM)): (97.9) %Control | Stability, response (%Control) ([2]; in supernatant of methanol-treated rat blood at 10 °C for 24 h, 500 nM): (106) %Control
Compound: 3-(6-amino-9H-purin-9-yl)-2,2-diethylpropanoic acid [Internal standard, reference compound]
